Reference: ChEMBL document CHEMBL4680176, “Identification of DOT1L inhibitors by structure-based virtual screening adapted from a nucleoside-focused library” (Eur J Med Chem, 2020)
Calls of active or inactive are those of the source. The rule behind the calls is not given here.

Experiments:
[1] = molecular target: Protein arginine N-methyltransferase 5 (Homo sapiens, UniProt O14744); test: Inhibition of recombinant human PRMT5 using histone H2A as substrate by hotspot assay
[2] = molecular target: Histone-lysine N-methyltransferase EZH2 (Homo sapiens, UniProt Q15910); test: Inhibition of recombinant human EZH2 using core histone as substrate by hotspot assay
Histone-lysine N-methyltransferase EZH2, sequence (Q15910 whole entry): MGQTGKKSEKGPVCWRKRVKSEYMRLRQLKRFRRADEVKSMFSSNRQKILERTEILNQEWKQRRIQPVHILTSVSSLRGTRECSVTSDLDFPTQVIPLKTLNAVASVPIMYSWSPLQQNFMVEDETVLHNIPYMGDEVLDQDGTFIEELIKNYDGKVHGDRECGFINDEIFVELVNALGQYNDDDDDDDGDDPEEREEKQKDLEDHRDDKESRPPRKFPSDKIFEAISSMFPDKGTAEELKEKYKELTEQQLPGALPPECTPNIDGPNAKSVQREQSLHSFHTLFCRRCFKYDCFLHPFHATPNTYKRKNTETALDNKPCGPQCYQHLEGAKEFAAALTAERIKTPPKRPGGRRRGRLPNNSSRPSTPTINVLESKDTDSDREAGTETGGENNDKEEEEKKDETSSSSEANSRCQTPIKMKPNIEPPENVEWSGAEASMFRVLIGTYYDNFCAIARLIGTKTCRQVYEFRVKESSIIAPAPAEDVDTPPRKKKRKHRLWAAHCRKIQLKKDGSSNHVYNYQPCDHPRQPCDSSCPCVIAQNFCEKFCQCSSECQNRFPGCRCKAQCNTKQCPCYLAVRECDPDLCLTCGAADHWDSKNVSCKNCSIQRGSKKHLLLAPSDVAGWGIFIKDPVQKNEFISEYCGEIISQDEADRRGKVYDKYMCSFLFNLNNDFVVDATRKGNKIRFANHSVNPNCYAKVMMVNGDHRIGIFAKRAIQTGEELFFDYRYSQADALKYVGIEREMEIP

[3] = molecular target: T1, Histone-lysine N-methyltransferase EHMT2 (Homo sapiens, UniProt Q96KQ7); test: Inhibition of recombinant human G9a using histone H3 (1 to 21) as substrate by hotspot assay
T1 sequence (Q96KQ7 whole entry): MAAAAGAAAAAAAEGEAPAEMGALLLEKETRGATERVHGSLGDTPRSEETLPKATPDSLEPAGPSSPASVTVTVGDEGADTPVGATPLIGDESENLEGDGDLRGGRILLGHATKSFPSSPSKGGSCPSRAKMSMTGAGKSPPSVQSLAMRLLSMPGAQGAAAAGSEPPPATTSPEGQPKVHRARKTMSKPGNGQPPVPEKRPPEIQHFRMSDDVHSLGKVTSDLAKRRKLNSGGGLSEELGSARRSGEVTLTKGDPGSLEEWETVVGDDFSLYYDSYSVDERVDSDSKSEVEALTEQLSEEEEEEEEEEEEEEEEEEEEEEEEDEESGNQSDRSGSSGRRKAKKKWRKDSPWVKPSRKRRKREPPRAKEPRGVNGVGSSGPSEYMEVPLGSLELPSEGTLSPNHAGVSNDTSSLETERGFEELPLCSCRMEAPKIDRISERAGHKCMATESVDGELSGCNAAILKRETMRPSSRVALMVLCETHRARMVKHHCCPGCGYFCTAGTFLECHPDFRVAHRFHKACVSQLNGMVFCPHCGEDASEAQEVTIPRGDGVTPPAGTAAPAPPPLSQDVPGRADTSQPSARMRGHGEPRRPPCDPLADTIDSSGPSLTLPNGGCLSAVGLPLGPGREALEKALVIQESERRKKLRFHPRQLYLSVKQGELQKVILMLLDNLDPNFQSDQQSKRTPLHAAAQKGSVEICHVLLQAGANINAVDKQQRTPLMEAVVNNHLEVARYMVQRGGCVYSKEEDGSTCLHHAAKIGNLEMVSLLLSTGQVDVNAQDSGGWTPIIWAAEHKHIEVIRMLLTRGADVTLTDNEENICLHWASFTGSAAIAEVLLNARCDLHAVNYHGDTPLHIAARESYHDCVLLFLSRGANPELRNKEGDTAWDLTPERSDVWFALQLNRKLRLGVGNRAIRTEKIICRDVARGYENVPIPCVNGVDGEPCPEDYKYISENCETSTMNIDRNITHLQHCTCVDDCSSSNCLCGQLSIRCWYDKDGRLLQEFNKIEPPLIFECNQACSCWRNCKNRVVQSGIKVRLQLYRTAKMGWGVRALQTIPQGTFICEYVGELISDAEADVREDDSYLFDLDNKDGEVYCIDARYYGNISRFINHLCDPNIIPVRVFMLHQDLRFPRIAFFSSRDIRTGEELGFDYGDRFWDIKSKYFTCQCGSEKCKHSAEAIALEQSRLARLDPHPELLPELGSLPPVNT

[4] = molecular target: DNA (cytosine-5)-methyltransferase 1 (Homo sapiens, UniProt P26358); test: Inhibition of recombinant human DNMT1 using poly(dl-dC) as substrate by hotspot assay
DNA (cytosine-5)-methyltransferase 1, sequence (P26358 whole entry): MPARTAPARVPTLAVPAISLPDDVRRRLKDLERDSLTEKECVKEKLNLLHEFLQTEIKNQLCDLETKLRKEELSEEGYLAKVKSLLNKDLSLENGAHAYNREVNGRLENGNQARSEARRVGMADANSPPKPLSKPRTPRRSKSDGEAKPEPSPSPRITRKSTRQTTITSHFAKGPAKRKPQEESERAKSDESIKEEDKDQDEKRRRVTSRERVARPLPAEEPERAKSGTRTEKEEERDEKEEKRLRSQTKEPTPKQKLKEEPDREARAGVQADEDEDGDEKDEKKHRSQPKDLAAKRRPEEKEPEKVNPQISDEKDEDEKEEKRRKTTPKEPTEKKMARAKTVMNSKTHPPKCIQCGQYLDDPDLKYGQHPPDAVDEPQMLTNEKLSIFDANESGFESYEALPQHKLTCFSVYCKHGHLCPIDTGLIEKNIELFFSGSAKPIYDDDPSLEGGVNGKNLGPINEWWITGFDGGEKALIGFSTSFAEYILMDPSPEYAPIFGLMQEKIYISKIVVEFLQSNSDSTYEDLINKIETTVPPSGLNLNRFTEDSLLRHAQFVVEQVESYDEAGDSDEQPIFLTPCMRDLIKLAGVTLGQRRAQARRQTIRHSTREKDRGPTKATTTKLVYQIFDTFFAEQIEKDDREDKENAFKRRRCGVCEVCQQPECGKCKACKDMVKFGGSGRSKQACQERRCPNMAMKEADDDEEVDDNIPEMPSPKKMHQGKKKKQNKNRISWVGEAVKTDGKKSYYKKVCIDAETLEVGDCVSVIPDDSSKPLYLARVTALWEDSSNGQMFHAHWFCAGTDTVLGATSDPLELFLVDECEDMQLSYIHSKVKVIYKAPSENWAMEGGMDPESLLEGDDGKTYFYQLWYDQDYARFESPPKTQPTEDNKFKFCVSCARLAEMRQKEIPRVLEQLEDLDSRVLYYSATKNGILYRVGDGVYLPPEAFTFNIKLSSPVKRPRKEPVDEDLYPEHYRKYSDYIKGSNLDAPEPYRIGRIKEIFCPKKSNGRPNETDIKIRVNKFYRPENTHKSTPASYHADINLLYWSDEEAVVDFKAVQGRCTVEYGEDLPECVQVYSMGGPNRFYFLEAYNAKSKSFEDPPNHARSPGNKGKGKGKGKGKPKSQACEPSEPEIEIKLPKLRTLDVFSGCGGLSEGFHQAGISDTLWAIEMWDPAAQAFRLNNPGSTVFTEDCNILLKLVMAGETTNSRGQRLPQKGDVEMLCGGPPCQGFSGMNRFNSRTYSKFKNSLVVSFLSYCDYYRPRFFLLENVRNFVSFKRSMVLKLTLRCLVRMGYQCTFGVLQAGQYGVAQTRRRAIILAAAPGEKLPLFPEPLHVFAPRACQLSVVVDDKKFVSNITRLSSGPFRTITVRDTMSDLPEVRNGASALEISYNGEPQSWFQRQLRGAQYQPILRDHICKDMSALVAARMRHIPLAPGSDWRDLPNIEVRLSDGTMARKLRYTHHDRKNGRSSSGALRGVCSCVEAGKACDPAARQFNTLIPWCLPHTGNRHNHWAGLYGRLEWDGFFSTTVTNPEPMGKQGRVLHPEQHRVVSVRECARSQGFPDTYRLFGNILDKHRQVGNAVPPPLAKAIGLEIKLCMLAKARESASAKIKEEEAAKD

[5] = molecular target: Protein arginine N-methyltransferase 3 (Homo sapiens, UniProt O60678); test: Inhibition of recombinant human PRMT3 using histone H4 as substrate by hotspot assay
Protein arginine N-methyltransferase 3, sequence (O60678 whole entry): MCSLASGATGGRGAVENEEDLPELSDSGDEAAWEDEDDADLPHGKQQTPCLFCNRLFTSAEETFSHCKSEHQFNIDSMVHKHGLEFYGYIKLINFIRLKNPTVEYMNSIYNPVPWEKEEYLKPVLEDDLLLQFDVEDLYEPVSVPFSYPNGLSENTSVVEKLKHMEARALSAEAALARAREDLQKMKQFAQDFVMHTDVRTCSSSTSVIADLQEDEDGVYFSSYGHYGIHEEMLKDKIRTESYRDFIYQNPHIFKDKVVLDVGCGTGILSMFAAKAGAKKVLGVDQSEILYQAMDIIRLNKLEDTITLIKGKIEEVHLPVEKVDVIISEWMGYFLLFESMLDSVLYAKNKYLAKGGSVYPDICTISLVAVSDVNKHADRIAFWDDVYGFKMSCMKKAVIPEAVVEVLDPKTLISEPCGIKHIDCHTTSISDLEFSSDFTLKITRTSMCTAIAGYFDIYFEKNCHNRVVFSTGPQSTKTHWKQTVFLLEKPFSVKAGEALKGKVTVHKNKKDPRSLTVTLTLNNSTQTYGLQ

[6] = molecular target: T2, Histone-lysine N-methyltransferase SETD7 (Homo sapiens, UniProt Q8WTS6); test: Inhibition of recombinant human SET7/9 using core histone as substrate by hotspot assay
T2 sequence (Q8WTS6 whole entry): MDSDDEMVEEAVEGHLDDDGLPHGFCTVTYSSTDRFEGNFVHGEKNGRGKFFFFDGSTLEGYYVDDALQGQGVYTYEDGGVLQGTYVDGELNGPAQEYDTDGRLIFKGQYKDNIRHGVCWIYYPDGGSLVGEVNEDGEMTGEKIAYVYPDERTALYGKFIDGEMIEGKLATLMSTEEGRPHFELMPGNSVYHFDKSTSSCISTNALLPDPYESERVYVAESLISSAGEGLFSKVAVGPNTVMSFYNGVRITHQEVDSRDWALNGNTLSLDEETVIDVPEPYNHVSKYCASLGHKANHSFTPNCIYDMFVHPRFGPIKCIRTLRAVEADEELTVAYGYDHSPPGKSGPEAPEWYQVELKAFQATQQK

[7] = molecular target: T3, Histone-lysine N-methyltransferase, H3 lysine-79 specific (Homo sapiens, UniProt Q8TEK3); test: Inhibition of recombinant human N-terminal GST-tagged DOT1L (1 to 420 residues) expressed in Escherichia coli BL21 (DE3) using histone as substrate incubated for 1 hr by MTase-glo based luminescence assay
[8] = molecular target: T4, Protein arginine N-methyltransferase 7 (Homo sapiens, UniProt Q9NVM4); test: Inhibition of recombinant human PRMT7 using GST-GAR as substrate by hotspot assay
T4 sequence (Q9NVM4 whole entry): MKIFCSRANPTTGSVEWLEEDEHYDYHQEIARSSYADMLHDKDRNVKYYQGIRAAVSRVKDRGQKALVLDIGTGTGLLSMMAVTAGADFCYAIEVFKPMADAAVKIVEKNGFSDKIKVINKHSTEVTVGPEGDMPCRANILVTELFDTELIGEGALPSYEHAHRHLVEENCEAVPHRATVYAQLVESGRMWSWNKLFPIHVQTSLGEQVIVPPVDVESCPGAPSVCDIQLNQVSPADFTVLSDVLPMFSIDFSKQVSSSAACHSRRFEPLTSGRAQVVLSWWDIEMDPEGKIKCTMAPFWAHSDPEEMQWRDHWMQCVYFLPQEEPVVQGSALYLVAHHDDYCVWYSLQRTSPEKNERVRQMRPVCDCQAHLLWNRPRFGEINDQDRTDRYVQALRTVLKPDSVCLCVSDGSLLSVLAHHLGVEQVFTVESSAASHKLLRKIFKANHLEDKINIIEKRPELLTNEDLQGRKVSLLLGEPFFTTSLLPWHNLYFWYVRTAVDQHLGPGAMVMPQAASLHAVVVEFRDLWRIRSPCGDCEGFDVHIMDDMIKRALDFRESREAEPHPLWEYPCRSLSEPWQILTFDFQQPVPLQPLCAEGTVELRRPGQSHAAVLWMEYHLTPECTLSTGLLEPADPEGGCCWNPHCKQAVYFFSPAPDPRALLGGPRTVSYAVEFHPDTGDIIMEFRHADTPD

[9] = molecular target: Protein arginine N-methyltransferase 8 (Homo sapiens, UniProt Q9NR22); test: Inhibition of recombinant human PRMT8 using histone H4 as substrate by hotspot assay
Protein arginine N-methyltransferase 8, sequence (Q9NR22 whole entry, the tested form may be a part): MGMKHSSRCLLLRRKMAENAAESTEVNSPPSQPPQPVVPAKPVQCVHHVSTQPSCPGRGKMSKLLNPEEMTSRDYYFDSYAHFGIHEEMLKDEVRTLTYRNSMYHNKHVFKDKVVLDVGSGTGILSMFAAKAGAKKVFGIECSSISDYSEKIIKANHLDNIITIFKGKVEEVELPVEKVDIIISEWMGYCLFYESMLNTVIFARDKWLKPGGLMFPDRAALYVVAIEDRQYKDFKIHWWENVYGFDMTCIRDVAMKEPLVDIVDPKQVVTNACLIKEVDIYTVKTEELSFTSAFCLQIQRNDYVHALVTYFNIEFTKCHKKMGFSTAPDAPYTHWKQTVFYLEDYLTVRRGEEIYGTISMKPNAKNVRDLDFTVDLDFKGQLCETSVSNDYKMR

[10] = molecular target: T3, Histone-lysine N-methyltransferase, H3 lysine-79 specific; test: Inhibition of recombinant human N-terminal GST-tagged DOT1L (1 to 420 residues) expressed in Escherichia coli BL21 (DE3) using nucleosome as substrate incubated for 1 hr in presence of [3H]-SAM by liquid scintillation counting method
Method in brief: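 GST-tagged DOT1L catalytic domain (1-420), expressed in E. coli BL21(DE3) and Ni-affinity purified, used at 125 nM. Compound added before SAM start; 1 hr at room temperature. Product captured on P81 filters, NaHCO3-washed, and counted by scintillation.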

[11] = molecular target: T3, Histone-lysine N-methyltransferase, H3 lysine-79 specific; test: Binding affinity to recombinant human N-terminal GST-tagged DOT1L (1 to 420 residues) expressed in Escherichia coli BL21 (DE3) assessed as increase in melting temperature at 100 uM incubated for 1 min by 1,8-ANS probe based thermal shift assay
[12] = molecular target: T3, Histone-lysine N-methyltransferase, H3 lysine-79 specific; test: Binding affinity to recombinant human N-terminal GST-tagged DOT1L (1 to 420 residues) expressed in Escherichia coli BL21 (DE3) assessed as increase in melting temperature at 100 uM incubated for 1 min by 1,8-ANS probe based thermal shift assay
[13] = molecular target: T5, Histone H3 methyltransferase DOT1 variant d (Mus musculus) (UniProt Q679P4); test: Inhibition of DOT1L in mouse bone marrow cell transformed with MLL-AF9 cells assessed as reduction in H3K27 methylation at 100 uM measured upto 9 days by Western blot analysis; assay type: cell-based; details: time day <=9
T5 sequence (whole entry): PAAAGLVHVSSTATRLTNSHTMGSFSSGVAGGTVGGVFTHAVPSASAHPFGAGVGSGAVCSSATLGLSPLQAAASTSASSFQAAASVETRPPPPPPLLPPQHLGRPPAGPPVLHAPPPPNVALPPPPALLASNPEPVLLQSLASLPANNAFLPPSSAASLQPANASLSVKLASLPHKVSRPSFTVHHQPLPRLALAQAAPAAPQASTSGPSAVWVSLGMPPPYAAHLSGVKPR

[14] = molecular target: T5, Histone H3 methyltransferase DOT1 variant d (Mus musculus); test: Inhibition of DOT1L in mouse bone marrow cell transformed with MLL-AF9 cells assessed as reduction in H3K79 methylation at 100 uM measured upto 9 days by Western blot analysis; assay type: cell-based; details: time day <=9, TDE = time-dependent effect
[15] = molecular target: T5, Histone H3 methyltransferase DOT1 variant d (Mus musculus); test: Inhibition of DOT1L in mouse bone marrow cell transformed with MLL-AF9 cells assessed as reduction in H3K36 methylation at 100 uM measured upto 9 days by Western blot analysis; assay type: cell-based; details: time day <=9

Protein arginine N-methyltransferase 5, sequence (O14744 whole entry): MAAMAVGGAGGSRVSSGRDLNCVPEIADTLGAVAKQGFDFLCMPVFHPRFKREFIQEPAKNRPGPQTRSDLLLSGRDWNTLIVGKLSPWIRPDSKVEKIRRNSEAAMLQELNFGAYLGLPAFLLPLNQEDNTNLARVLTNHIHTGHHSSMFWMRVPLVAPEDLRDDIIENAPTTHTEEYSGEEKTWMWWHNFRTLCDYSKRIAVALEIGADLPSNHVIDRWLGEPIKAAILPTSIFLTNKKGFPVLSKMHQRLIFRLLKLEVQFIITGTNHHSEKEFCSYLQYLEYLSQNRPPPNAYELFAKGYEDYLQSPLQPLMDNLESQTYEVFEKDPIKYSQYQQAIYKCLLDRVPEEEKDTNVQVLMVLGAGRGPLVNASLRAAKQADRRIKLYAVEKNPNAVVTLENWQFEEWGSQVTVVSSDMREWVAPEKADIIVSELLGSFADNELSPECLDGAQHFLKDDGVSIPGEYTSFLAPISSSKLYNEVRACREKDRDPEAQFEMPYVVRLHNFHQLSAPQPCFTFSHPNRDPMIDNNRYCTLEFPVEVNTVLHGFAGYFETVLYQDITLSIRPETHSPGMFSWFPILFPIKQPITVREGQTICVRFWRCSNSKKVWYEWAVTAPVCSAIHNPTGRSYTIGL

## CC(C)(C)c1ccc(NC(=O)c2ncn(CC(=O)NCc3ccc4[nH]ncc4c3)n2)cc1
[1]
  IC50: Not Active
[2]; read-out: IC50
  IC50: > 250 µM
[3]; read-out: IC50
  IC50: > 250 µM
[4]
  IC50: Not Active
[5]
  IC50: Not Active
[6]
  IC50: Not Active
[7]
  IC50: 22.4 µM

## CC(C)(C)c1ccc(NC(=O)c2ncn(CC(=O)NCc3ccc4c(N)nccc4c3)n2)cc1
[8]; read-out: IC50
  IC50: 61.5 µM
[1]; read-out: IC50
  IC50: 113 µM
[2]
  IC50: Not Active
[3]; read-out: IC50
  IC50: 61.4 µM
[4]
  IC50: Not Active
[5]; read-out: IC50
  IC50: 25.3 µM
[9]
  IC50: 53.6 µM
[6]; read-out: IC50
  IC50: 79.8 µM
[7]
  IC50: 19.5 µM

## Nc1ncnc2c1ncn2[C@@H]1O[C@H](CNCc2ccc(OCc3ccccc3)cc2)[C@@H](O)[C@H]1O
[10]
  IC50: 120 µM
[11]
  Activity: Active

## Nc1nccc2cc(CNC(=O)Cn3cnc(C(=O)NC4CCCCC4)n3)ccc12
[8]
  IC50: Not Active
[1]
  IC50: Not Active
[5]
  IC50: Not Active
[9]
  IC50: 94.9 µM
[7]
  IC50: > 100 µM

## CC(C)(C)c1ccc(NC(=O)c2ncn(CC(=O)NCc3ccc4c(c3)OCO4)n2)cc1
[7]
  IC50: 23.5 µM

## Cc1ccc(NC(=O)c2ncn(CC(=O)NCCn3ccc4c(N)ncnc43)n2)cc1C
[1]
  IC50: Not Active
[2]
  IC50: Not Active
[3]
  IC50: Not Active
[4]; read-out: IC50
  IC50: > 250 µM
[5]
  IC50: Not Active
[6]
  IC50: Not Active
[7]
  IC50: 10.9 µM

## Cc1ccc(NC(=O)c2ncn(CC(=O)NCc3ccc4c(c3)OCO4)n2)cc1C
[10]
  IC50: 82.9 µM
[12]
  Activity: Active
[7]
  IC50: 40.8 µM

## O=C(Cn1cnc(C(=O)NC2CCCCC2)n1)NCc1ccc2c(c1)OCO2
[7]
  IC50: > 100 µM

## Nc1ncnc2c1ncn2[C@@H]1O[C@H](CNCc2ccc(-c3cc(C(F)(F)F)ccc3Cl)o2)[C@@H](O)[C@H]1O
[10]
  IC50: 32.4 µM
[11]
  Activity: Active

## Nc1ncnc2c1ncn2[C@@H]1O[C@H](CNCc2ccc(OCC(=O)Nc3ccccn3)cc2)[C@@H](O)[C@H]1O
[10]
  IC50: 54.9 µM
[13]
  inhibition: inactive
[11]
  Activity: Active
[14]
  inhibition: Tde
[15]
  inhibition: inactive

## O=C(Cn1cnc(C(=O)NC2CCCCC2)n1)NCc1ccc2[nH]ncc2c1
[7]
  IC50: > 100 µM

## Nc1ncnc2c1ncn2[C@@H]1O[C@H](CNC(=O)[C@@H](N)Cc2ccc(C(F)(F)F)cc2)[C@@H](O)[C@H]1O
[10]
  IC50: 168 µM
[11]
  Activity: Active

## Cc1ccc(NC(=O)c2ncn(CC(=O)NCc3nc4ccccc4[nH]3)n2)cc1C
[10]
  IC50: 130 µM
[12]
  Activity: Active

## O=C(Nc1ccn(CCCN2CCC(c3ccccc3)CC2)c(=O)n1)OCc1ccccc1
[10]
  IC50: 710 µM
[12]
  Activity: Active

## Cc1ccc(NC(=O)c2ncn(CC(=O)NCCn3cnc4[nH]ccc4c3=O)n2)cc1C
[7]
  IC50: 138 µM

## Nc1ncnc2c1ncn2[C@@H]1O[C@H](CSCC[C@H](N)C(=O)O)[C@@H](O)[C@H]1O [S-ADENOSYLHOMOCYSTEINE]
[5]; read-out: IC50
  IC50: 0.76 µM

## Cc1ccc(NC(=O)c2ncn(CC(=O)NCc3ccc4[nH]ncc4c3)n2)cc1C
[7]
  IC50: 36.9 µM

## Cc1ccc(NC(=O)c2ncn(CC(=O)NCc3ccc4c(N)nccc4c3)n2)cc1C
[8]; read-out: IC50
  IC50: 69.4 µM
[1]
  IC50: Not Active
[5]
  IC50: Not Active
[9]
  IC50: 216 µM
[7]
  IC50: 69.2 µM

## Nc1ncnc2c1ccn2CCNC(=O)Cn1cnc(C(=O)NC2CCCCC2)n1
[7]
  IC50: > 100 µM

## O=C(Nc1ccn(CCCNCc2ccc3c(c2)OCO3)c(=O)n1)OCc1ccccc1
[10]
  IC50: 677 µM
[12]
  Activity: Active

## Nc1ncnc2c1ncn2[C@@H]1O[C@H](CNCc2ccc(OCC(=O)Nc3nccs3)cc2)[C@@H](O)[C@H]1O
[10]
  IC50: 90.4 µM
[11]
  Activity: Active

## Nc1ncnc2c1ncn2[C@@H]1O[C@H](C(=O)N2CCC[C@H]2C(=O)OCc2ccccc2)[C@@H](O)[C@H]1O
[10]
  IC50: 85.3 µM
[11]
  Activity: Active

## Cc1ccc2nc(NC(=O)c3ncn(CC(=O)NCc4ccc5c(c4)OCO5)n3)[nH]c2c1
[7]
  IC50: 55.6 µM

## Nc1ncnc2c1ncn2[C@@H]1O[C@H](CNC(=O)[C@@H](N)Cc2ccc(C(=O)c3ccccc3)cc2)[C@@H](O)[C@H]1O
[10]
  IC50: 57 µM
[11]
  Activity: Active
